Legend:
Homo sapiens [1] = species on record: Homo sapiens; assay: Lysis of human erythrocytes at a concentration of 1 mM for 30 minutes at 37 degree C; assay type: functional
Procedure, shortened: (§1)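 Washed human erythrocytes (0.4 × 10⁸ cells) in phosphate-buffered saline with no protein in the medium; compound at 1 mM final; 30 min at 37 °C. Cells pelleted, then supernatant absorbance compared with freeze-thawed cells to give percent hemolysis.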

Plasmodium falciparum = assay: In vitro antimalarial activity against Plasmodium falciparum D10
Homo sapiens [2] = species on record: Homo sapiens; assay: Compound was evaluated for the lysis of human erythrocytes at a concentration of 1 mM for 30 minutes at 37 degree C; assay type: functional; procedure, shortened: as §1

| Compound | Hemolysis (Homo sapiens [1]) [%] | IC50 (Plasmodium falciparum) [µM] | Hemolysis (Homo sapiens [2]) [%] |
| --- | --- | --- | --- |
| C[C@]12COO[C@H](c3ccccc3)[C@H]1O2 | 2 | > 10 | – |
| C1CCC([C@H]2OOC[C@@H]3O[C@@H]32)C1 | 1 | 1.4 | – |
| C[C@@H]1OO[C@H](CC(=O)OC23CC4CC(CC(C4)C2)C3)[C@H]2O[C@H]21 | 6 | 1.3 | – |
| CCCCCCC[C@H]1OO[C@@H](CCC)[C@H]2O[C@H]21 | 51 | > 10 | – |
| C1=C[C@@H](C2CCCC2)OOC1 | 11 | > 10 | – |
| C1=C[C@H](c2ccccc2)OO[C@@H]1c1ccccc1 | 4 | 6 | – |
| C[C@H]1C=C[C@@H](c2ccccc2)OO1 | 32 | > 10 | – |
| C[C@@H]1OO[C@H](CC(=O)OC23CC4CC(CC(C4)C2)C3)[C@@H]2O[C@@H]21 | 4 | 5 | – |
| C1=C[C@@H](C2CCCCC2)OOC1 | 100 | 3.2 | – |
| c1ccc([C@H]2OO[C@@H](C3CCCCC3)[C@@H]3O[C@@H]32)cc1 | 2 | > 10 | – |
| CCC[C@H]1C=C[C@@H](CCC)OO1 | 2 | > 10 | – |
| C[C@@H]1CC[C@H]2[C@@H](C)C(=O)O[C@@H]3O[C@@]4(C)CC[C@@H]1[C@]32OO4 [ARTEMISININ] | – | – | 4 |
| C[C@H]1C=C[C@@H](CC(=O)OC23C[C@H]4C[C@@H](C2)C[C@@H](C3)C4)OO1 | 27 | 1 | – |
| C1CCC(C[C@H]2OOC[C@@H]3O[C@@H]32)CC1 | 3 | > 10 | – |
| C1=C[C@H](C2CCC2)OO[C@@H]1C1CCC1 | 32 | > 10 | – |
| C1=C[C@@H](CC2CCCCC2)OOC1 | 100 | 9.5 | – |
| C[C@H]1C=C[C@@H](CCCO)OO1 | 0 | 2.5 | – |
| C1CCC(C[C@H]2OOC[C@H]3O[C@@H]23)CC1 | 6 | 2 | – |
| C[C@@H]1OO[C@H](c2ccccc2)[C@H]2O[C@H]21 | 2 | > 10 | – |
| O=C(C1CCCCC1)[C@H]1O[C@H]1[C@@H](O)C1CCCCC1 | 8 | > 10 | – |

| Compound | Hemolysis (Homo sapiens [1]) [%] | IC50 (Plasmodium falciparum) [µM] | Hemolysis (Homo sapiens [2]) [%] |
| --- | --- | --- | --- |
| c1ccc(C2(c3ccccc3)OOCC3OC32)cc1 (stereo not given) | 1 | 5 | – |
| C1CC([C@H]2OO[C@@H](C3CCC3)[C@H]3O[C@H]32)C1 | 1 | 1.6 | – |
| C1CCC([C@H]2OOC[C@@H]3O[C@@H]32)CC1 | 2 | > 10 | – |
| C1CCC([C@H]2OO[C@@H](C3CCCC3)[C@H]3O[C@H]32)C1 | 9 | 0.5 | – |
| C1CCC([C@H]2OO[C@@H](C3CCCCC3)[C@@H]3O[C@@H]32)CC1 | 6 | 0.5 | – |
| CCCCCCC[C@H]1OO[C@@H](CCC)[C@@H]2O[C@@H]21 | 47 | > 10 | – |
| C1CCC([C@H]2OO[C@@H](C3CCCC3)[C@@H]3O[C@@H]32)C1 | 8 | 0.5 | – |
| C1CC([C@H]2OO[C@@H](C3CCC3)[C@@H]3O[C@@H]32)C1 | 1 | 2.9 | – |
| CCCCCCC[C@@H]1C=C[C@H](CCC)OO1 | 62 | > 10 | – |
| C1=C[C@@H](C23C[C@H]4C[C@@H](C2)C[C@@H](C3)C4)OOC1 | 100 | 1.3 | – |
| C1CCC([C@H]2OOC[C@H]3O[C@@H]23)C1 | 1 | 1.4 | – |
| C1=C[C@H](C2CCCCC2)OO[C@@H]1c1ccccc1 | 9 | 8.1 | – |
| C1=C[C@H](C2CCCCC2)OO[C@@H]1C1CCCCC1 | 100 | 1.2 | – |
| C1CCC([C@H]2OO[C@@H](C3CCCCC3)[C@H]3O[C@H]32)CC1 | 5 | 0.32 | – |
| c1ccc([C@H]2OO[C@@H](c3ccccc3)[C@@H]3O[C@@H]32)cc1 | 5 | > 10 | – |
| CCN(CC)CCCC(C)Nc1ccnc2cc(Cl)ccc12 (stereo not given) [CHLOROQUINE] | 1 | – | – |
| C1=C[C@H](C2CCCC2)OO[C@@H]1C1CCCC1 | 52 | 0.6 | – |
| O=C(c1ccccc1)[C@H]1O[C@H]1[C@@H](O)c1ccccc1 (stereo in doubt; 7j) | 2 | – | – |
| C1C2CC3CC1CC([C@H]1OOC[C@@H]4O[C@@H]41)(C2)C3 | 41 | 4 | – |

Reference: ChEMBL document CHEMBL1149128, “Novel endoperoxide antimalarials: synthesis, heme binding, and antimalarial activity” (J Med Chem, 2004)
